In ChEMBL document CHEMBL1141573, “Quinolone 3-carboxylic acid pharmacophore: design of second generation HIV-1 integrase inhibitors” (J Med Chem, 2008):
Blank lines part the entries; values can stand above or below the compound they belong to. The source made the active and inactive calls. No cut-off for these calls is given here.

Experiments:
[1] = target: Human immunodeficiency virus type 1 integrase (Human immunodeficiency virus 1) (UniProt Q7ZJM1); assay: Inhibition of HIV1 integrase at 100 uM
How it was run: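 Wild-type recombinant IN (200 nM final) preincubated with compound 30 min at 30 °C in buffer with 7.5 mM MnCl2, 10% DMSO, MOPS pH 7.2. Then 20 nM 5′-32P-labeled 21-mer U5 LTR duplex added for 1 h. Reactions quenched with formamide loading dye. Conversion to 19-mer (3′-processing) and strand transfer products gives % inhibition versus DNA alone and DNA plus IN.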

[2] = tested on: Human immunodeficiency virus 1; assay: Antiviral activity against HIV1 in MT4 cells assessed as inhibition of viral-induced cytopathic effect by MTT method; type: functional, organism-based; conditions: Human immunodeficiency virus 1, MT4
How it was run: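 MT-4 cells (RPMI 1640 with 10% heat-inactivated FCS, 2 mM L-glutamine, 37 °C, 5% CO2) infected with 100–300 CCID50 of HIV-1(IIIB) in presence of 5-fold serial compound dilutions. Viral CPE read by MTT reduction to formazan measured spectrophotometrically. IC50 = concentration giving 50% protection against CPE.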

[3] = target: T1, Human immunodeficiency virus type 1 integrase (Human immunodeficiency virus 1, UniProt Q7ZJM1); assay: Inhibition of HIV1 integrase 3'-end processing activity
How it was run: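 Wild-type recombinant IN, 200 nM final, preincubated with inhibitor at 30 °C for 30 min in buffer with 7.5 mM MnCl2, 10% DMSO, 25 mM MOPS pH 7.2. Then 20 nM 5′-32P-labeled 21-mer U5 LTR duplex substrate added, incubated a further 1 h. 21-mer to 19-mer conversion gives % inhibition versus DNA-alone and no-drug controls. IC50 from log concentration versus % inhibition.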

[4] = target: T1, Human immunodeficiency virus type 1 integrase; assay: Inhibition of HIV1 integrase strand transfer activity
[5] = Cytotoxicity against human MT4 cells; type: cell-based
How it was run: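 Viability of mock-infected MT-4 cells after 5 days of incubation, measured by MTT reduction to formazan read spectrophotometrically; CC50 derived.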

Chain of Human immunodeficiency virus type 1 integrase (Human immunodeficiency virus 1) (Q7ZJM1 as listed by the source): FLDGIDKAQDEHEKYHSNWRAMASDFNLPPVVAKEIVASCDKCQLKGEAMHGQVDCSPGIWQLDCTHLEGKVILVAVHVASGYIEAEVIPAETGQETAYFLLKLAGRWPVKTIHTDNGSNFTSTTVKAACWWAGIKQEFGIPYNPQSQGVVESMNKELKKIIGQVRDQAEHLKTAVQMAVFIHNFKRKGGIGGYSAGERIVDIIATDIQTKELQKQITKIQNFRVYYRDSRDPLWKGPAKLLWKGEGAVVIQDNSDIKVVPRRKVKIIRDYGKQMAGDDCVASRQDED
T1 sequence (Q7ZJM1 whole entry): as the sequence (Q7ZJM1 as listed by the source) above

Activity [1]: inactive
Compound: CCOc1cc(CNc2nn[nH]n2)ccc1OCc1ccc(C)cc1

Compound: COc1cc2c(cc1Cc1cccc(Cl)c1F)c(=O)c(C(=O)O)cn2CCO
EC50 [2]: 0.017 µM

Activity [1]: inactive
Compound: Cc1ccc(C)c(NC(=O)CSc2ncccc2C(=O)O)c1

Activity [1]: inactive
Compound: COc1cc(CNc2nn[nH]n2)ccc1OCc1c(F)cccc1Cl

Compound: O=C(O)c1c[nH]c2ccc(Cc3cccc(Cl)c3F)cc2c1=O
EC50 [2]: 0.805 µM

Compound: O=C(O)c1cn(CCO)c2ccc(Cc3cccc(Cl)c3F)cc2c1=O
EC50 [2]: 0.076 µM

Activity [1]: inactive
Compound: COc1cc(NC(=O)c2ccc3c(c2)C(=O)N(c2ccccc2OC)C3=O)c(C(=O)O)cc1OC

Activity [1]: inactive
Compound: Cc1nc2ccccc2n1CC(O)COc1cccc(C(=O)O)c1 (stereo unspecified)

IC50 [3]: 14 µM
IC50 [4]: 5 µM
Compound: COc1ccc(/C=C2\C(=O)N(c3nnn[nH]3)N=C2C)cc1OCc1ccccc1Cl

IC50 [3]: 92 µM
IC50 [4]: 66 µM
Compound: O=C(O)CN1C(=O)/C(=C2\SC(=S)N(C(Cc3ccccc3)C(=O)O)C2=O)c2ccccc21 (stereo unspecified)

IC50 [3]: 63 µM
IC50 [4]: 17 µM
Compound: Cc1ccc(C(=O)O)cc1NC(=O)CSc1nc2ccccc2s1

Activity [1]: inactive
Compound: COc1cc(C2NC(C(=O)O)CS2)ccc1OCc1c(Cl)cccc1Cl (stereo unspecified)

IC50 [3]: > 100 µM
IC50 [4]: 52 µM
Compound: CCOc1cc(CNc2nn[nH]n2)cc(Cl)c1OCc1ccc(Cl)cc1

Activity [1]: inactive
Compound: O=C(Nc1ccccc1C(=O)O)c1ccc(CN2CCc3ccccc3C2)cc1

Activity [1]: inactive
Compound: COc1cc(CNc2nn[nH]n2)ccc1OCc1ccc(Cl)cc1

Activity [1]: inactive
Compound: COc1cc(CNc2nn[nH]n2)ccc1OCc1ccc(F)cc1

Activity [1]: inactive
Compound: CCn1nc(NC(=O)CCCC(=O)O)c2cc3cc(C)ccc3nc21

Activity [1]: inactive
Compound: O=C(Nc1ccccn1)c1ccc(NC(=O)C2CC=CCC2C(=O)O)cc1 (stereo unspecified)

IC50 [3]: > 100 µM
IC50 [4]: > 100 µM
Compound: O=C(O)CSc1nc(-c2ccccc2)cc(C(F)(F)F)n1

IC50 [3]: 11 µM
IC50 [4]: 13 µM
Compound: CC1=NN(c2nnn[nH]2)C(=O)/C1=C\c1cc(Cl)c(O)c(Cl)c1

Activity [1]: inactive
Compound: O=C(O)c1ccccc1SCCSc1ccccc1C(=O)O

Activity [1]: inactive
Compound: COc1cc(CNc2nn[nH]n2)ccc1OCc1cccc(C)c1

Activity [1]: inactive
Compound: Cc1cc(OCn2ccc(C(=O)O)n2)ccc1Cl

Activity [1]: inactive
Compound: COc1cc(CNc2nn[nH]n2)ccc1OCc1cccc(Cl)c1

Activity [1]: inactive
Compound: Cc1cc(-c2cccnc2)c(C#N)c(SCC(=O)O)n1

Activity [1]: inactive
Compound: CCOc1cc(CNc2nn[nH]n2)ccc1OCc1ccccc1

IC50 [3]: > 100 µM
IC50 [4]: 46 µM
Compound: O=C(O)C(O)C(O)c1nc2cc3ccccc3cc2[nH]1 (stereo unspecified)

Activity [1]: inactive
Compound: O=C(O)C1CC=CCC1C(=O)Nc1ccc(Cc2ccncc2)cc1 (stereo unspecified)

IC50 [3]: 75 µM
IC50 [4]: 59 µM
Compound: CCOc1cc(/C=C2\C(=O)N(c3nnn[nH]3)N=C2C)ccc1OC

IC50 [3]: 18 µM
IC50 [4]: 5 µM
Compound: O=C(O)CSc1nnc(-c2ccco2)c(-c2ccco2)n1

Activity [1]: inactive
Compound: O=C(O)C1CC(=O)N(c2ccc(OCc3ccccc3Cl)cc2)C1 (stereo unspecified)

IC50 [3]: 7 µM
IC50 [4]: 4 µM
Compound: CCOc1cc(/C=C2\C(=O)N(c3nnn[nH]3)N=C2C)cc(Cl)c1OCC

Activity [1]: inactive
Compound: Cc1ccc(OCc2nnc(SC(C)C(=O)O)n2-c2ccccc2)cc1 (stereo unspecified)

IC50 [3]: > 100 µM
IC50 [4]: 34 µM
Compound: O=C(O)C1CCCCC1C(=O)Nc1ccc(Oc2cccc3ccccc23)cc1 (stereo unspecified)
CC50 [5]: 3.5 µM

IC50 [3]: > 100 µM
IC50 [4]: > 100 µM
Compound: O=C(O)CSc1nc(Nc2ccccc2)nc(N2CCOCC2)n1

Activity [1]: inactive
Compound: CCn1nc(NC(=O)CCC(=O)O)c2cc3cc(C)ccc3nc21

Compound: COc1cc2c(cc1Cc1cccc(Cl)c1F)c(=O)c(C(=O)O)cn2[C@@H](CO)C(C)C
EC50 [2]: 0.0009 µM

Activity [1]: inactive
Compound: COc1cc(CNc2nn[nH]n2)ccc1OCc1c(Cl)cccc1Cl

Activity [1]: inactive
Compound: O=C(O)CSc1nnc2n(Cc3ccc(F)cc3)c3ccccc3n12

IC50 [3]: 14 µM
IC50 [4]: 5 µM
Compound: Nc1c(C(=O)Nc2ccc(Cl)c(Cl)c2)sc2[nH]c(=O)c(C(=O)O)cc12

Activity [1]: inactive
Compound: COc1cc(CNc2nn[nH]n2)ccc1OCc1ccc(C)cc1

Activity [1]: inactive
Compound: O=C(O)COc1ccc2c(-c3ccccc3)cc(=O)oc2c1

Compound: CC(C)[C@H](CO)n1cc(C(=O)O)c(=O)c2cc(Cc3cccc(Cl)c3F)ccc21
EC50 [2]: 0.007 µM

Activity [1]: inactive
Compound: Cc1ccc2[nH]c(CNC(=O)CCC(=O)O)cc2c1

Activity [1]: inactive
Compound: Cc1nn(-c2ccccc2)c2sc(-c3nnc(SCC(=O)O)o3)cc12

Activity [1]: inactive
Compound: O=C(CSc1ncccc1C(=O)O)Nc1cccc2ccccc12

Activity [1]: inactive
Compound: O=C(O)CCCC(=O)Nc1nc(-c2cccc3ccccc23)cs1

Activity [1]: inactive
Compound: Cc1ccc2nc(NC(=O)CSCC(=O)O)sc2c1

Activity [1]: inactive
Compound: COc1ccc(-c2nnc(SCC(=O)N/N=C/c3ccccc3C(=O)O)n2-c2ccccc2)cc1OC

Activity [1]: inactive
Compound: O=C(O)CSc1nnc(COc2cccc3ccccc23)o1

IC50 [3]: > 100 µM
IC50 [4]: > 100 µM
Compound: O=C(O)CSc1nc(-c2cccs2)cc(C(F)(F)F)n1

Activity [1]: inactive
Compound: COc1ccc2[nH]c(SCC(=O)Nc3cc(C(=O)O)ccc3C)nc2c1

IC50 [3]: 48 µM
IC50 [4]: 23 µM
Compound: Cc1ccc2nc(-c3ccc(NC(=O)/C=C/C(=O)O)cc3)sc2c1

IC50 [3]: 61 µM
IC50 [4]: 65 µM
Compound: CCOc1cc(N(CC)CC)ccc1/C=C1\C(=O)N(c2nnn[nH]2)N=C1C

IC50 [3]: 82 µM
IC50 [4]: 43 µM
Compound: COc1cccc(NC(=O)c2sc3[nH]c(=O)c(C(=O)O)cc3c2N)c1

Activity [1]: inactive
Compound: CCN(C(=O)CCC(=O)O)c1nc(CC(=O)Nc2ccc(Cl)cc2)cs1

Activity [1]: inactive
Compound: O=C(O)CSCC(=O)Nc1nc(-c2ccccc2)cs1

Activity [1]: inactive
Compound: O=C(O)C1CC(=O)N(c2ccc(OCc3c(F)cccc3Cl)cc2)C1 (stereo unspecified)

Activity [1]: inactive
Compound: O=C(O)c1cccc(OCC(O)Cn2cnc3ccccc32)c1 (stereo unspecified)

Activity [1]: inactive
Compound: CCn1c(CNC(=O)CCC(=O)O)cc2ccccc21

IC50 [3]: 98 µM
IC50 [4]: 60 µM
Compound: N#Cc1c(-c2ccc(Cl)cc2)cc(-c2ccccc2)nc1SCC(=O)O

Activity [1]: inactive
Compound: COc1ccc(-c2ccc(-c3nnn(C(C)C(=O)O)n3)cc2)cc1 (stereo unspecified)

Activity [1]: inactive
Compound: Cc1ccc2nc(NC(=O)CCC(=O)O)sc2c1

Activity [1]: inactive
Compound: CCCn1nc(NC(=O)CCC(=O)O)c2cc3cc(C)ccc3nc21

Activity [1]: inactive
Compound: O=C(O)CSc1ccc(-c2nc3ccccc3[nH]2)cn1

Activity [1]: inactive
Compound: O=C(CSc1nnc(-c2ccc(Cl)cc2)n1-c1ccccc1)N/N=C/c1ccccc1C(=O)O

Activity [1]: inactive
Compound: CCOc1cc(C2NC(C(=O)O)CS2)ccc1OCc1cccc(C)c1 (stereo unspecified)

Activity [1]: inactive
Compound: COc1ccc(/C=N/Nc2nc(C(=O)O)cs2)cc1

IC50 [3]: 42 µM
IC50 [4]: 18 µM
Compound: O=C(O)c1ccccc1NC(=O)c1ccccc1S(=O)(=O)Nc1ccc(Oc2ccccc2)cc1

IC50 [3]: 5 µM
IC50 [4]: 4 µM
Compound: COc1cc(/C=C2\C(=O)N(c3nnn[nH]3)N=C2C)cc(Cl)c1OC
